Compound activity: PubChem BioAssay, several laboratories
proCasp3 act: procaspase-3 (human) activation. P42574. recombinant procaspase-3 D3A, Ac-DEVD-pNA absorbance 405 nm. hit rate 0.11% among 330,000. activation, % at 8.5 µM;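 active = activation above the mean of all tested compounds plus 3 SD, cut at about 21% in these data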;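 note: 0% = DMSO alone and 100% = DMSO wells spiked with extra 5 µM PC-3 D3A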
Target sequence (P42574 whole entry D9A/D28A/D175A): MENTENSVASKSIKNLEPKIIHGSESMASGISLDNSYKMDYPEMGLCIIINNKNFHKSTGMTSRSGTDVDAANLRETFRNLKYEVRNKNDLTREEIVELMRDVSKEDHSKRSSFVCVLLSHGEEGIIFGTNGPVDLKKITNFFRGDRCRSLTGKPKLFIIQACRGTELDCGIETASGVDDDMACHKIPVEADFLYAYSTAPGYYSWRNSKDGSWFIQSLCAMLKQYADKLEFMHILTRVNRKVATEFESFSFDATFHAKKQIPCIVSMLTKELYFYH
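Assay system: Procaspase-3 D3A mutant, all three cleavage aspartates alanine. Buffer or medium: Zinc-free HEPES saline buffer with Triton X-100. Times: 1 h compound preincubation, 2 h substrate hydrolysis at 25 °C. Measured by: 405 nm absorbance of p-nitroaniline, reads at 0 and 120 min. Read-out basis: percent activation relative to control range. Replicates: singlicate.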
proCasp7 act: activates human procaspase-7, counter-screen for procaspase-3 activators; P55210; recombinant procaspase-7, Ac-DEVD-pNA absorbance 405 nm; D23A/D198A/D206A triple mutant, cannot self-cleave; scale: DMSO 0, 5 µM enzyme 100; activation, % at 8.5 µM; hit rate 0.093% among 330,000; AID 463210;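 active = percent activation above the screen-wide mean plus 3 SD, cut at about 25% in these data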
Target sequence (P55210 whole entry D23A/D198A/D206A): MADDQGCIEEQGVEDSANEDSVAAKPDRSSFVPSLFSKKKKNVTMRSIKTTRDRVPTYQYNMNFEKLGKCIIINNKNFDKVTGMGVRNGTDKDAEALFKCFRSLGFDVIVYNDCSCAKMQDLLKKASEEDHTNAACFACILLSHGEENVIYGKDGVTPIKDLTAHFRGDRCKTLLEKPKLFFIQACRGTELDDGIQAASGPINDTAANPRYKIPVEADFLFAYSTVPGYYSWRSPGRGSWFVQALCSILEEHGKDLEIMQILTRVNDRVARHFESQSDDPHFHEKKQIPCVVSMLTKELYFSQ
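buffer or medium = Zinc-free HEPES/NaCl buffer, pH 7.4 | material = Procaspase-7 triple mutant (PC-7 D3A) | input = 2 µM procaspase-7 mutant as dispensed | signal = Epi-absorbance of released pNA at 405 nm, two timepoints | timing = 1 h preincubation, 2 h reaction | replicates = singlicate compound testing | evaluation = % activation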
bovine MsrA act: activators of bovine methionine sulfoxide reductase A; purified bovine MsrA, absorbance read-out; activation, % at 10.6 µM; hit rate 0.3% among 360,000; AID 602163; in the data active = activation above about 7.5%;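 note: 0% = vehicle and 100% = reference activator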
MsrA inhibitor: inhibits bovine methionine sulfoxide reductase A; purified bovine MsrA, absorbance read-out; inhibition, % at 15.5 µM; hit rate 0.75% among 360,000; AID 651718; in the data active = inhibition above about 4.5%;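 note: 0% = vehicle wells with enzyme and 100% = reference inhibitor wells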
A1 inh: inhibitors of the anti-apoptotic protein A1, read as caspase activation; MEF A1-2A-BIM cells, Caspase-Glo 3/7 luminescence, 3 h; percent of clofoctol response, vehicle zero; caspase activation, % (concentration not given with the values); hit rate 0.066% among 330,000;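 active = over half of replicate activation scores above 10%, or exactly half above 10 with the replicate mean above 10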
MsrA activ conf: bovine methionine sulfoxide reductase A activation confirmed; hit rate 12% among 1,000; AID 602270; shares compounds with bovine MsrA act; activation, % at 10.6 µM; purified bovine MsrA, absorbance read-out; in the data active = activation above about 4%;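 note: enzyme coupled to thioredoxin and thioredoxin reductase with NADPH; 0% = vehicle wells and 100% = reference activator wells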
* = called active by the depositor; . = no result given. Most compounds without a hit are left out; they make up all but 1.2% or so of the library.

SMILES	proCasp3 act	proCasp7 act	bovine MsrA act	MsrA inhibitor	A1 inh	MsrA activ conf
CCOC(=O)c1ccccc1NC(=O)CN(c1ccccc1OC)S(C)(=O)=O	-4	-3	-2	-1	0	.
Cn1c(=O)c2cc(NC(=O)CCc3ccccc3)ccc2n1Cc1cccc(C(F)(F)F)c1	.	.	7.8*	2	.	0
COc1ccccc1NC(=O)COC(=O)c1ccc([N+](=O)[O-])s1	-7	-3	33*	2	1	18*
CC1CCN(CCCNC(=O)c2ccc3c(=O)n(Cc4ccc(Cl)cc4)c(=S)[nH]c3c2)CC1	-2	-2	8.2*	2	0	-3
Cc1ccc(C)c(N=Cc2c(O)c3ccccc3oc2=O)c1	10	19	-5	.	0	.
COC(=O)[C@]12C[C@H](CC(=O)NCc3cccc(C(F)(F)F)c3)C(=O)N(Cc3ccccc3)C1=C[C@H](C(C)C)O[C@@H]2C1CC1	.	.	.	0	.	.
O=C(CCCn1c(=S)[nH]c2cc3c(cc2c1=O)OCO3)N1CCN(c2ccccn2)CC1	.	.	18*	0	.	3
c1cc2c(cc1-c1[nH]ncc1CN1C[C@H]3CC[C@H]1C3)OCO2	3	1	12*	0	0	-2
COc1ccc(/C=N/Nc2cc(C)nc(NS(=O)(=O)c3ccc(C)cc3)n2)cc1	-6	1	-2	3	1	.
Cn1c(=O)c2nc(SCCO)n(C)c2n(C)c1=O	.	.	8.4*	1	.	-3
CCn1c(-c2ccc(C)cc2)n[nH]c1=S	-3	-20	-4	0	0	.
COC(=O)c1ccc2c(=O)n(Cc3ccc(C(=O)NCCCN4CCC(C)CC4)cc3)c(=S)[nH]c2c1	1	12	-13	0	-1	.
COC(=O)[C@]12C[C@H](CC(=O)NCc3cccs3)C(=O)N(CCC3=CCCCC3)C1=C[C@H](C(C)(C)C)O[C@@H]2C	.	.	.	1	.	.
CCn1c(SCC(=O)N2CCN(S(=O)(=O)c3ccccc3)CC2)nnc1-c1cccs1	10	-9	9.6*	1	0	-1
Cc1ccc2nc(SCC(=O)Nc3cccc(Cl)c3)nc(=O)n2c1	5	13	-3	1	0	.
CN1CCN(S(=O)(=O)c2cccc(C(=O)N(Cc3nnc(-c4ccccc4Cl)o3)C3CC3)c2)CC1	-2	0	7.8*	0	0	0
CN(C)c1ccc(/C=C(\NC(=O)c2ccccc2)C(=O)NCCCN2CCOCC2)cc1	-3	2	-4	4	1	.
O=C(NCCc1nc2ccccc2[nH]1)c1ccc(Br)o1	1	8	0	1	0	.
COc1cc(CC2COC(=O)C2Cc2ccc(O)c(OC)c2)ccc1O (configuration not stated)	.	.	.	-2	.	.
CN(CC(=O)Nc1ccccc1Cl)C(=O)COC(=O)c1ccc([N+](=O)[O-])s1	-4	7	12*	1	0	2
S=c1[nH]cnc2sc(-c3ccccc3)cc12	3	-18	8.2*	2	0	0
O=C(NC12CC3CC(CC(C3)C1)C2)c1cncc(Br)c1	2	9	-3	1	0	.
CCCCN(CC)CCCNC(=O)CC1Oc2ccccc2NC1=O (configuration not stated)	-7	-1	-2	1	1	.
CCN(CC)C1=N/C(=C\c2ccc(OC)cc2)C(=O)N1c1ccccc1	-16	-18	20*	1	0	0
CC(=O)Nc1ccc2sn(-c3ccccc3)c(=O)c2c1	.	.	9.8*	1	.	5.7*
SMILES	proCasp3 act	proCasp7 act	bovine MsrA act	MsrA inhibitor	A1 inh	MsrA activ conf
Cc1cccc2cc3cccc(C)c3nc12	-7	-8	8.9*	0	0	0
Oc1ccccc1C=NC(N=Cc1ccccc1O)c1ccccc1O (configuration not stated)	.	.	.	1	.	.
CCCCCCCCN1C(=O)[C@@H](CC(=O)NCCCN2CCCC2=O)C[C@@]2(C(=O)OC)C1=C[C@H](C1CCCC1)O[C@@H]2C	.	.	.	1	.	.
COC(=O)c1sc(NC(=O)/C=C/c2ccc(C)cc2)nc1C	3	-10	-4	-1	-4	.
COc1cc(S(=O)(=O)Nc2ccc3c(c2)C(=O)N(C)C3=O)ccc1NC(C)=O	7	4	-2	1	-1	.
CCOC(=O)C1=CN(Cc2cccc(F)c2)S(=O)(=O)N(CC)C1CCc1ccccc1 (configuration not stated)	-1	1	8.6*	0	.	1
COc1cccc(CN2CCN(S(=O)(=O)c3ccc(Cl)s3)CC2)c1	-2	-2	-1	0	0	.
CN(C)S(=O)(=O)n1cc(/C=C(\NC(=O)c2ccccc2)C(=O)NCCCN2CCOCC2)c2ccccc21	-1	1	-2	2	1	.
CCCc1ccc2c(C)cccc2n1	.	.	.	-2	.	.
COc1ccc(NC(=O)C(Cc2cc(C)cc(C)c2)C(C)C(=O)O)cc1 (configuration not stated)	6	3	-2	-1	-1	.
COc1ccc(C(=O)NCC2CCN(C(=O)C(=O)c3cccs3)CC2)c(OC)c1	.	.	.	1	.	.
Cc1ccc(S(=O)(=O)N2[C@@H](CO)CO[C@H]2CC(=O)OCc2ccccc2)cc1	.	.	.	0	.	.
CC1Oc2ccccc2C=C1/C=N/NC(=O)c1ccccc1 (configuration not stated)	-1	-3	-3	3	-2	.
COC(=O)c1sc(S(=O)(=O)NCCCN(C)C)c(C(=O)OC)c1C	0	4	0	0	0	.
CC(=O)Nc1cccc(NC(=O)Nc2cccc3ccccc23)c1	-5	2	-5	0	2	.
CCOC(=O)C(C)Oc1cccc2c(=O)n(CC(=O)Nc3cccc(OC)c3)ccc12 (configuration not stated)	1	11	8.4*	1	-1	-3
Cc1cccc(NC(=O)CNC(=O)[C@@H](Cc2ccccc2)NC(=O)[C@H]2O[C@@H](n3ccc(=O)[nH]c3=O)[C@H](O)[C@@H]2O)c1C	.	.	.	1	.	.
O=C1C(=O)N(CCCn2ccnc2)C(c2ccc(Br)cc2)/C1=C(\O)c1ccc2c(c1)OCCO2 (configuration not stated)	-4	-18	-8	3	0	.
O=C1c2ccccc2C(=O)c2[nH]cnc21	.	.	12*	0	1	6.7*
CCOC(=O)C1CCCN(C(=O)CCCn2nnnc2CN2CCOCC2)C1 (configuration not stated)	.	.	15*	0	.	0
CC(=O)N1CCOC12CCN(Cc1ccccc1)CC2	.	.	8.2*	0	.	-3
COc1ccc(-c2oc3c(c2C#CC2(O)CCCCC2)C(OC(C)=O)CCC3)cc1 (configuration not stated)	.	.	-4	1	.	.
CCN1CCN(c2nn3c(=O)c4ccccc4nc3c3ccccc23)CC1	-5	6	-2	1	0	.
CCOC(=O)Nc1ccc2c(c1)N(C(=O)CN(CC)CC)c1ccccc1C=C2	17	5	7.9*	-1	-1	0
